Only some compounds are listed: those with a hit (about 1.9% of all), similar ones and a draw of the others.
NR2E3 ag-1 – human photoreceptor-specific nuclear receptor agonism; inhibition of corepressor binding, % at 3.98 µM; Q9Y5X4; CHO-S Gal4-NCOR/VP16-NR2E3 two-hybrid, luciferase; hit rate 0.35% among 360,000; AID 602229;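 active = inhibition above the mean of all tested compounds plus 3 SD, cut at about 70% in these data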;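 note: 0% = DMSO with NR2E3 transfected cells and 100% = cells lacking NR2E3 construct; higher means lower luciferase signal from less NR2E3 corepressor binding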
SKN-1 block – blocks SKN-1 activity in C. elegans | C. elegans VP596 Pgst-4::GFP/RFP ratio, acrylamide-induced, 24 h | inhibition, % at 21.8 µM | hit rate 0.49% among 360,000;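 active = interference check ratio from 0.5 to 1.5 plus GFP to RFP signal ratio inhibition reaching or exceeding a fixed threshold, cut at about 30% in these data, passing the limit was not always enough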
NR2E3 ag-2 – agonists of human nuclear receptor NR2E3 | inhibition of corepressor binding, % at 4.78 µM | GST-NR2E3/biotin-RetCOR TR-FRET, 1536-well | hit rate 0.12% among 320,000 | AID 2300 | Q9Y5X4;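 active = percent inhibition above the cutoff of mean plus 3 SD of all tested compounds, set per screening campaign, cut at about 20% in these data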;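 note: 0% = DMSO wells and 100% = biotin wells as full block of FRET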
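Test system: GST-NR2E3 and biotin-RetCOR proteins | Quantity: 1.35 nM GST-tagged NR2E3 final | Medium: Tris pH 7.5 | Also added: 7 nM biotin-RetCOR | Dosing: Compound at 4.8 µM, single dose | Timing: 5 h at 4 °C | Detection: Time-resolved FRET | Read-out basis: Percent inhibition | Benchmarks: Biotin wells as high control, 0.6% DMSO wells as low control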
PG9 Ab binder – binds the HIV-1 gp120 antibody PG9 | TR-FRET gp120-PG9 antibody binding | inhibition, % at 6.7 µM | hit rate 0.43% among 360,000 | AID 624416; in the data active = inhibition above about 8.5%
Rev-erbA mod – Rev-erb alpha (human) modulation; activity, % at 10 µM; P20393; Rev-erbα–FITC-DNA binding, fluorescence polarization, 90 min; hit rate 0.79% among 370,000;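 active = activity above about 14%, limit read from the data; passing the limit was not always enough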;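 note: 0% = DMSO wells with 35 nM protein and 100% = DMSO wells with 750 nM protein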
Target sequence (P20393 whole entry, looked up): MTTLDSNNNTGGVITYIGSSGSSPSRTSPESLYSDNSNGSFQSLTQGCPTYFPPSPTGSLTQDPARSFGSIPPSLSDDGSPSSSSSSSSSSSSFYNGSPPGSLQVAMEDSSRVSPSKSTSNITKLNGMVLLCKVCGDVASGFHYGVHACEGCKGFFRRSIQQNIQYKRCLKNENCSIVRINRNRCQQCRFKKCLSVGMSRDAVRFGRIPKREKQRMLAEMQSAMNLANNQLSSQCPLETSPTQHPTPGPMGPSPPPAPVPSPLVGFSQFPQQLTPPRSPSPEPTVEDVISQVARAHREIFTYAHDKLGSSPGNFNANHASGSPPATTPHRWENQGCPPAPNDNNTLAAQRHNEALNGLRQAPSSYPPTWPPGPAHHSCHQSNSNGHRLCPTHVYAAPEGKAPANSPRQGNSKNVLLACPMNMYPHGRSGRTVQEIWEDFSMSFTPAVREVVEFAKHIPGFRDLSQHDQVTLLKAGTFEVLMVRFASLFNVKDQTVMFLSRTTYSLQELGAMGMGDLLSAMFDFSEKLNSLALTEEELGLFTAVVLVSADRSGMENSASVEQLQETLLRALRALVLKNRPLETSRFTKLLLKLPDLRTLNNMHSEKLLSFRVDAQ
MT1-MMP act inh – MT1-MMP (human) activation inhibition. P50281. HT1080 RFP-PRO-GFP cells, GFP/RFP ratio fluorescence, overnight; percent of plate control window, DMSO zero. GFP/RFP ratio change, % at 20 µM. hit rate 0.061% among 360,000. AID 651647;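 active = GFP/RFP ratio change of at least 30% with cell ATP level not reduced by more than half and red fluorescence within 50% of control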
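Compound: 20 µM single dose, 1% DMSO / System: HT1080 RFP-PRO-GFP cells / Controls: DMSO and RFP-L50D-GFP cell wells / Read-out basis: GFP/RFP fluorescence ratio / Schedule: overnight compound exposure at 37 °C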
PG9 bind confirm – PG9 antibody binding, confirmed; TR-FRET PG9 antibody binding, biochemical; hit rate 90% among 1,500; shares compounds with PG9 Ab binder; inhibition, % at 6.7 µM; AID 651571; in the data active = inhibition above about 9%
PGV04 counter – counter-screen for PG9 binders: binding control antibody PGV04; shares compounds with PG9 Ab binder; TR-FRET PGV04 antibody-gp120 binding, biochemical; inhibition, % at 6.7 µM; hit rate 95% among 1,500; AID 651604; in the data active = inhibition above about 9.5%
NR1D1 mod conf – Rev-erb alpha (human) modulation, hit confirmation; shares compounds with Rev-erbA mod; Rev-erb alpha FITC-DNA binding, fluorescence polarization, 90 min; activation, % at 25 µM; hit rate 61% among 3,000; AID 1259319;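 active = activation at or above a set limit, or at least 3 SD above the negative control mean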;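 note: 0% = 35 nM protein with DMSO and 100% = 750 nM protein high control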
RORg counter – affects RORgamma DNA binding in a Rev-erb alpha counter-screen | shares compounds with Rev-erbA mod | purified RORgamma protein-FITC-DNA binding, fluorescence polarization | IC50, µM | hit rate 8% among 910 | AID 1259320;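 active = Compounds whose fitted half-maximal concentration for disrupting protein-DNA binding is below 10 micromolar; the record names Rev-erb in its text, so the target is in doubt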
The depositor's hits bear a star; i = inactive; x = not tested or not shown.

SMILES | NR2E3 ag-1 | SKN-1 block | NR2E3 ag-2 | PG9 Ab binder | Rev-erbA mod | MT1-MMP act inh | PG9 bind confirm | PGV04 counter | NR1D1 mod conf | others
CCC1CCCCN1C(=S)NN=C(C)c1ccccn1 (stereo unspecified) | x | x | x | 1 | -2 | x | x | x | x
CCc1nc(SCC(=O)Nc2ccc3c(c2)OCCO3)c2oc3ccccc3c2n1 | -7 | -3 | -1 | 50* | 172* | 3 | 68* | 83* | 169* | RORg counter=i
CCNc1nc(Cl)nc(-c2cn(-c3ccccc3)c3ccccc23)n1 | -1 | -13 | 1 | 11* | 42* | 3 | 9.0* | 9.4* | 14
O=C(CCN1C(=O)c2cccc3cccc(c23)C1=O)Nc1ccon1 | 1 | 4 | 1 | 12* | 43* | -2 | 17* | 36* | 30*
O=C(COC(=O)c1cccnc1SCC(=O)NCc1ccccc1)NCc1ccccc1 | -25 | -24 | 15 | 32* | 53* | -3 | 37* | 53* | 52* | RORg counter=>40
COc1ccccc1CNC(=O)COC(=O)c1cccnc1SCC(=O)NCc1ccccc1OC | -17 | -2 | 10 | 19* | 47* | -1 | 29* | 43* | 31* | RORg counter=>40
CCN(c1ccccc1)c1nc2ccsc2c(=O)s1 | -31 | 1 | 3 | 0 | 5 | -7 | x | x | x
COC(=O)[C@]1(C)CCC[C@@]2(C)C3CC[C@@]4(C)C[C@]3(CCC21)CC(=O)N4C (stereo partly specified) | 28 | -4 | -5 | -1 | -3 | 0 | x | x | x
CCn1cc(CNC(=O)c2cc(COc3ccc(F)cc3Cl)on2)cn1 | -1 | -5 | 3 | -2 | 4 | 12 | x | x | x
CCC(=O)c1cn(CC(=O)Nc2cc(C)ccc2C)c2ccccc12 | -1 | -7 | 6 | 19* | 32* | 16 | 16* | 22* | 21*
CC(=O)c1c(C)oc2ccc(N(C(=O)c3ccncc3)S(=O)(=O)c3ccccc3)cc12 | -5 | -22 | 5 | -1 | -2 | 2 | x | x | x
C[C@@H]1CN([C@H](C)CO)S(=O)(=O)c2ccc(Br)cc2O[C@H]1CN(C)CC1CCOCC1 | x | x | x | 1 | 3 | x | x | x | x
Cc1c(C#N)c(N)nc2c3c(sc12)NC(=O)CC3c1ccc(Cl)cc1 (stereo unspecified) | 16 | 9 | -1 | 18* | 65* | -6 | 16* | 33* | 45* | RORg counter=>40
CC(=O)NCCNc1nc2c(-c3cccc(C(F)(F)F)c3)nnn2c2ccccc12 | -18 | 11 | 2 | 25* | 69* | -2 | 15* | 57* | 3
Cc1ccc(-c2cc(NC(=O)Cc3c[nH]c4ccccc34)ccc2N(C)c2cccnc2)cc1 | x | x | x | -2 | -3 | x | x | x | x
CCCCCCC(=O)NC1CCCCN(Cc2cccc(Cl)c2)C1=O (stereo unspecified) | x | x | x | x | -2 | x | x | x | x
Cc1cc(O)cc(=O)n1-c1cccc(Br)c1 | x | x | x | -1 | 3 | x | x | x | x
CCCC(=O)Nc1nc(C)c(C(C)=O)s1 | -12 | -3 | -1 | 32* | -6 | -2 | 36* | 49* | x
C[C@@H]1Cn2cnc(C(=O)N3CCN(C(=O)OC(C)(C)C)CC3)c2C(=O)N1 | x | x | x | -1 | 1 | x | x | x | x
COC(=O)[C@]12C[C@H](CC(=O)NCc3ccccc3)C(=O)N(Cc3ccccc3)C1=C[C@H](C(C)C)O[C@@H]2C1CC1 | x | x | x | 0 | -4 | x | x | x | x
CC(=O)c1cccc(NC(=O)c2cc(-c3cccs3)on2)c1 | 0 | 1 | -1 | 24* | 33* | 10 | 29* | 47* | 11
